Results: ChEMBL document CHEMBL3407395, “Synthesis, characterization, and optimization for in vivo delivery of a nonselective isopeptidase inhibitor as new antineoplastic agent” (J Med Chem, 2015)
Calls of active or inactive are those of the source. No cut-off for these calls is given here.

Tests used:
[1] = Cytotoxicity against human U87MG cells after 48 hrs by resazurin assay; format: functional, cell-based, U-87MG ATCC; conditions: U-87 MG
How it was run: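 U87MG glioblastoma cells treated with compounds; viability read by resazurin 48 h after treatment. IC50 from triplicate experiments, reported as mean and s.d.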

U-87 MG [2] = experiment: Induction of necrosis in human U87MG cells at 0.6 to 10 uM after 24 hrs by trypan blue assay; format: functional, cell-based; conditions: U-87MG ATCC
How it was run: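 U87MG cells treated 24 h at the indicated concentrations. Death scored as percent trypan blue-positive cells. Caspase activity measured in parallel with a rhodamine 110 bis-(N-Z-DEVD amide) fluorogenic substrate and read in relative fluorescence units.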

[3] = molecular target: T1, Ubl carboxyl-terminal hydrolase 18 (Homo sapiens) (UniProt Q9UMW8); experiment: Inhibition of USP18 (unknown origin) expressed in human A549 cells coexpressing ISG15-GFP assessed as reduction in free GFP at 25 to 100 nM after 24 hrs by immunoblot assay
T1 sequence (whole entry): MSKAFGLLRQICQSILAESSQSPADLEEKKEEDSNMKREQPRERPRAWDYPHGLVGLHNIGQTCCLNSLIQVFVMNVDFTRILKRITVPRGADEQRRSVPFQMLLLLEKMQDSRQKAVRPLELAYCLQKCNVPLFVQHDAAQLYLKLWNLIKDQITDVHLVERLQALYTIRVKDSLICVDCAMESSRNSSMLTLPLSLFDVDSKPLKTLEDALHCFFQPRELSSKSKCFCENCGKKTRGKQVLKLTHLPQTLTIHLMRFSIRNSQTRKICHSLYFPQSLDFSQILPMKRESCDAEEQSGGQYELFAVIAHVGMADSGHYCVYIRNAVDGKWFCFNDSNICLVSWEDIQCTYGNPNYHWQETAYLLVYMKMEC

A549 [4] = experiment: Induction of cell death in human A549 cells assessed as accumulation of poly-ubiquitinated proteins at 0.025 to 0.5 uM after 24 hrs by immunoblot assay; format: functional, cell-based
A549 [5] = experiment: Induction of cell death in human A549 cells assessed as accumulation of Noxa at 0.025 to 0.1 uM after 24 hrs by immunoblot assay; format: functional, cell-based
A549 [6] = experiment: Induction of cell death in human A549 cells assessed as stabilization of p53 at 0.025 to 0.5 uM after 24 hrs by immunoblot assay; format: functional, cell-based
T98G [7] = experiment: Induction of necrosis in human T98G cells at 0.6 to 10 uM after 24 hrs by trypan blue assay; format: functional, cell-based
How it was run: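 T98G cells exposed 24 h to the listed concentrations. Cell death was scored as percent of trypan blue-positive cells.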

T98G [8] = experiment: Induction of apoptosis in human T98G cells assessed as caspase activation at 0.6 to 10 uM after 24 hrs by rhodamine-based fluorescence assay; format: functional, cell-based
How it was run: (§1)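 U87MG or T98G cells exposed 24 h to the listed concentrations. Caspase activity was read as relative fluorescence units from the rhodamine 110 bis-(N-Z-L-aspartyl-L-glutamyl-L-valyl-aspartic acid amide) fluorogenic substrate.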

U-87 MG [9] = experiment: Induction of apoptosis in human U87MG cells assessed as caspase activation at 0.6 to 10 uM after 24 hrs by rhodamine-based fluorescence assay; format: functional, cell-based; conditions: U-87MG ATCC; how it was run: as §1
U-87MG ATCC = experiment: Induction of cell death in human U87MG cells at 4.2 to 18.4 uM after 24 hrs by trypan blue assay in presence of zVAD-fmk; format: functional, cell-based
[10] = molecular target: T2, Ubiquitin carboxyl-terminal hydrolase isozyme L5 (Homo sapiens, UniProt Q9Y5K5); experiment: Inhibition of GST-tagged UCHL5 (unknown origin) using Ub-AMC as substrate preincubated for 30 mins before substrate addition measured after 60 mins by fluorescence assay
T2 sequence (Q9Y5K5 whole entry): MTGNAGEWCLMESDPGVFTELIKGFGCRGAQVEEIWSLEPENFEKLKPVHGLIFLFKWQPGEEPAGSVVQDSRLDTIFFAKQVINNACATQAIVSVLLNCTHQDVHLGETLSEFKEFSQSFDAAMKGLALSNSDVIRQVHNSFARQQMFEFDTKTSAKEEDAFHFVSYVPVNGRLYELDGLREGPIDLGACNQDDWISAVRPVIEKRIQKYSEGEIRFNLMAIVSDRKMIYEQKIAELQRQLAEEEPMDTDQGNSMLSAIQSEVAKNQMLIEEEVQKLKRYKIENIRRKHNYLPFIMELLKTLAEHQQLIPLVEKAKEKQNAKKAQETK
How it was run: (§2)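 Purified isopeptidase activity was measured with ubiquitin-AMC as fluorogenic substrate; IC50 was derived from inhibition.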

[11] = molecular target: T1, Ubl carboxyl-terminal hydrolase 18 (Homo sapiens); experiment: Inhibition of USP18 (unknown origin) expressed in human A549 cells coexpressing ISG15-GFP assessed as reduction in free GFP at 1 to 5 uM after 24 hrs by immunoblot assay; format: cell-based
[12] = molecular target: T3, Ubl carboxyl-terminal hydrolase 18 (Homo sapiens, UniProt Q9UMW8); experiment: Inhibition of recombinant human USP18 (16 to 372 aa) expressed in Sf9 cells using ISG15-AMC as substrate preincubated for 30 mins before substrate addition measured after 60 mins by fluorescence assay
T3 sequence (Q9UMW8 whole entry): T1 sequence (whole entry)

A549 [13] = experiment: Induction of cell death in human A549 cells assessed as stabilization of p53 at 1 to 5 uM after 24 hrs by immunoblot assay; format: functional, cell-based
[14] = molecular target: T4, Ubiquitin carboxyl-terminal hydrolase 2 (Homo sapiens, UniProt O75604); experiment: Inhibition of USP2 catalytic domain (unknown origin) expressed in bacteria using Ub-AMC as substrate preincubated for 30 mins before substrate addition measured after 60 mins by fluorescence assay; how it was run: as §2
T4 sequence (O75604 whole entry): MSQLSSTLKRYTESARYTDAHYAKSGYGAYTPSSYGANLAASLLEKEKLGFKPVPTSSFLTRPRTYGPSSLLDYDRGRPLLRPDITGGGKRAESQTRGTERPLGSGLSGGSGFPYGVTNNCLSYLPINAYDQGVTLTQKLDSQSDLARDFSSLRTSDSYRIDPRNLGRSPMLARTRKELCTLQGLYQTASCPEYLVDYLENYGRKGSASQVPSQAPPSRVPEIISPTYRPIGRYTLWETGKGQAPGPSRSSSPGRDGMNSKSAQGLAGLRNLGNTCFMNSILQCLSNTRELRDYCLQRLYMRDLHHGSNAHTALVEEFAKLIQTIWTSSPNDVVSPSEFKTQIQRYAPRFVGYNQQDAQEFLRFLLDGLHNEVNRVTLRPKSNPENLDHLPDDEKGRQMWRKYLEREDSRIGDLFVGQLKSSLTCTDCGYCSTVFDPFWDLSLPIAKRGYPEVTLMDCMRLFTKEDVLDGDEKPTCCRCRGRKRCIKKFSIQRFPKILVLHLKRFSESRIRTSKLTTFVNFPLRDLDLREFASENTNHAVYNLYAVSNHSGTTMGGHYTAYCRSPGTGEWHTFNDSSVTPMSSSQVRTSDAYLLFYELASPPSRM

A549 [15] = experiment: Induction of cell death in human A549 cells assessed as accumulation of poly-ubiquitinated proteins at 1 to 5 uM after 24 hrs by immunoblot assay; format: functional, cell-based
[16] = molecular target: Ubiquitin carboxyl-terminal hydrolase isozyme L1 (Homo sapiens) (UniProt P09936); experiment: Inhibition of GST-tagged recombinant full-length UCHL1 (unknown origin) expressed in bacteria using Ub-AMC as substrate preincubated for 30 mins before substrate addition measured after 60 mins by fluorescence assay; how it was run: as §2
Sequence of Ubiquitin carboxyl-terminal hydrolase isozyme L1 (Homo sapiens) (P09936 whole entry, looked up): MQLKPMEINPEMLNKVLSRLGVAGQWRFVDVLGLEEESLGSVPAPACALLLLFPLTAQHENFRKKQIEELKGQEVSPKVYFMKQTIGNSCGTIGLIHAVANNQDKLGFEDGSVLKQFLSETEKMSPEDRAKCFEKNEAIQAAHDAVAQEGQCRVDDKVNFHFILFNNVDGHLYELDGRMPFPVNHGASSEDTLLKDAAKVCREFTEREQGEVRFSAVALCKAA

Compound	IC50 [1] [µM]	other results
O=C1/C(=C/c2ccccc2)CS(=O)(=O)C/C1=C\c1ccccc1	5.11	–
COc1ccc(/C=C2\CS(=O)(=O)C/C(=C\c3ccc(OC)cc3)C2=O)cc1	3.57	–
O=C1/C(=C/c2ccc([N+](=O)[O-])cc2)C[S+]([O-])C/C1=C\c1ccc([N+](=O)[O-])cc1 (stereo not drawn)	1.79	Activity (U-87 MG [2]): Active
CC(C)C[C@H](NC(=O)[C@H](Cc1ccccc1)NC(=O)c1cnccn1)B(O)O	–	inhibition [3]: inactive; Activity (A549 [4]): Active; Activity (A549 [5]): Active; Activity (A549 [6]): Active
Cc1ccc(/C=C2\CS(=O)(=O)C/C(=C\c3ccc(C)cc3)C2=O)cc1	4.74	Activity (T98G [7]): Active; Activity (U-87 MG [2]): Active; Activity (T98G [8]): Active; Activity (U-87 MG [9]): Active; Activity (U-87MG ATCC): Active
O=C1/C(=C/c2ccc([N+](=O)[O-])cc2)CSC/C1=C\c1ccc([N+](=O)[O-])cc1	11.6	–
O=C1/C(=C/c2ccc([N+](=O)[O-])cc2)CS(=O)(=O)C/C1=C\c1ccc([N+](=O)[O-])cc1	0.77	IC50 [10]: 13.6 µM; Activity (U-87 MG [2]): Active; inhibition [11]: Active; IC50 [12]: 33.2 µM; Activity (A549 [13]): Active; IC50 [14]: 32.6 µM; Activity (A549 [15]): Active; inhibition [16]: inactive
O=C1/C(=C/c2ccc(O)cc2)CS(=O)(=O)C/C1=C\c1ccc(O)cc1	6.73	–
COc1ccc(/C=C2\CS(=O)(=O)C/C(=C\c3ccc(OC)c([N+](=O)[O-])c3)C2=O)cc1[N+](=O)[O-]	1.14	–
COc1ccc(/C=C2\CS(=O)(=O)C/C(=C\c3ccc([N+](=O)[O-])cc3)C2=O)cc1	2.09	–
O=C1/C(=C/c2ccc(Oc3ccccc3)cc2)CS(=O)(=O)C/C1=C\c1ccc(Oc2ccccc2)cc1	2.94	–
CCOC(=O)C1C/C(=C\c2ccc([N+](=O)[O-])cc2)C(=O)/C(=C/c2ccc([N+](=O)[O-])cc2)C1 (stereo not drawn)	2.47	–
O=C1/C(=C/c2ccc([N+](=O)[O-])cc2)COC/C1=C\c1ccc([N+](=O)[O-])cc1	50.1	–
Cc1ccc(/C=C2\CS(=O)(=O)C/C(=C\c3ccc([N+](=O)[O-])cc3)C2=O)cc1	1.39	–
O=C1/C(=C/c2cccc([N+](=O)[O-])c2)CS(=O)(=O)C/C1=C\c1cccc([N+](=O)[O-])c1	0.76	–
O=C1/C(=C/c2ccc(F)cc2)CS(=O)(=O)C/C1=C\c1ccc(F)cc1	2.21	–
O=C1/C(=C/c2ccc([N+](=O)[O-])cc2)CC2(C/C1=C\c1ccc([N+](=O)[O-])cc1)OCCO2	15.3	–
O=C1/C(=C/c2ccc([N+](=O)[O-])cc2)CNC/C1=C\c1ccc([N+](=O)[O-])cc1	7.15	–
O=C1/C(=C/c2ccc(O)cc2)CS(=O)(=O)C/C1=C\c1ccc([N+](=O)[O-])cc1	2.17	–
N#Cc1ccc(/C=C2\CS(=O)(=O)C/C(=C\c3ccc(C#N)cc3)C2=O)cc1	1.35	–
O=C1/C(=C/c2ccc([N+](=O)[O-])cc2)CCC/C1=C\c1ccc([N+](=O)[O-])cc1	27.5	–
